This is a sample that favours compounds with a hit; in the whole collection about 1.2% have one here.
HKDC1 inhibitor = inhibitors of human hexokinase HKDC1; Q2TB90; inhibition, % at 20 µM; hit rate 0.16% among 340,000; recombinant HKDC1, G6PDH/diaphorase resazurin coupled fluorescence; AID 493160;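 active = inhibition above about 35% when tested at 20 µM, limit read from the data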;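 note: plate controls were DMSO wells with enzyme for no effect and DMSO wells lacking enzyme for full effect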
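Material – in-house recombinant HK5 (HKDC1) enzyme · Quantity – HKDC1 at 5 µg/mL · Buffer or medium – pH 8.0 Tris buffer with 10 mM MgCl2 · Reagent – glucose with 1 mM ATP · Dosing – single 20 µM dose · Times – reaction time 90 min, room temperature, protected from light · Technique – resorufin fluorescence at 613 nm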
Diaphorase inh = inhibits diaphorase or chemically oxidizes, flagging diaphorase assay artifacts; inhibition, % at 20 µM; AID 1217; hit rate 0.69% among 190,000; diaphorase resazurin-to-resorufin fluorescence, NADH, 16 min; bacterial (C. kluyveri) enzyme, not human;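 active = primary screen inhibition at 20 µM above a set limit, cut at about 50% in these data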;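 note: plate controls were DMSO with full reaction for no effect and wells lacking NADH for full effect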
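Assay system: diaphorase enzyme from Clostridium kluyveri; Input: enzyme working solution with 0.14 U/mL diaphorase; Timing: 16 min at room temperature; Technique: resorufin fluorescence, excitation 544 nm, emission 590 nm; Benchmarks: positive control minus NADH, DMSO neutral control.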
G6PDH CS = counter-screen for G6PDH assay hits: L. mesenteroides G6PDH inhibition; Purified L. mesenteroides G6PDH, diaphorase/resazurin coupled fluorescence, 45 min; inhibition, % at 5 µM; hit rate 0.12% among 200,000; in the data active = inhibition above about 50%
PfGluPho inh = PfG6PD (Plasmodium falciparum) enzyme inhibition; PfGluPho enzyme, NADPH resazurin-diaphorase fluorescence; inhibition, % at 20 µM; hit rate 0.78% among 350,000; AID 504690;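 active = inhibition reaching at least a set limit at 20 µM in the primary screen, cut at about 59% in these data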;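 note: 0% = DMSO wells with substrate and 100% = DMSO wells lacking glucose-6-phosphate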
Numbers without * were called inactive; · = not tested or not shown.

SMILES | HKDC1 inhibitor | Diaphorase inh | G6PDH CS | PfGluPho inh
CCOC(=O)c1cc2c(=O)n3ccccc3nc2n(Cc2ccco2)c1=NC(=O)c1ccccc1OC | -13 | 80* | -1 | 7
Cc1ccc(C)c(S(=O)(=O)N2CCN(C(=O)CN3C(=O)NC(C)(C)C3=O)CC2)c1 | -8 | · | · | -4
CCN(CC)C(=O)[C@H]1CC(CC(=O)NC(C)(C)C)C(=O)N2CCc3c([nH]c4ccccc34)[C@]12C (some centres undefined) | -4 | · | · | -2
O=C(COC(=O)CNC(=O)c1ccccc1)NC12CC3CC(CC(C3)C1)C2 | · | · | · | 2
CC(C(=O)NCC(=O)Nc1ccc(F)c(F)c1F)N1CCN(Cc2ccc(C#N)cc2)CC1 (centres undefined) | 9 | · | · | 8
CC(/C=N/n1c(-c2cccnc2)n[nH]c1=S)=C\c1ccccc1 | -3 | 42 | 7 | 11
Cc1ccc2cc(C(c3nnnn3CC3CCCO3)N3CCc4ccccc4C3)c(=O)[nH]c2c1 (centres undefined) | 14 | 54* | -2 | 10
CC(=O)Nc1ccc(S(=O)(=O)Nc2nc3ccccc3nc2N2CCCC2)cc1 | 2 | 50* | -3 | -43
O=[N+]([O-])c1cc2c(cc1C=Nc1ccccc1)OCO2 | 17 | 53* | 6 | 87*
COc1ccc(C(=O)N2CCc3ccc(NC(=O)c4ccccn4)cc3C2)cc1F | -1 | · | · | -5
Cc1cccc(NC(=O)CN(C)C(=O)Cc2ccc(-c3ccccc3)cc2)c1C | · | · | · | -5
O=C(CSc1nnc(CCCN2C(=O)c3cccc4cccc(c34)C2=O)n1-c1ccccc1)NCCCN1CCOCC1 | 9 | 55* | 1 | -3
COC(=O)C(C)(C)c1cccnc1C#N | -2 | · | · | 13
Clc1ccc(-c2nc3ccccn3c2CN2CCCCC2)cc1 | -4 | 8 | 0 | -5
COc1cc(/C=C2/SC(=S)NC2=O)ccc1OS(=O)(=O)c1ccc(C)cc1 | 8 | 50* | -5 | 23
CN(C)S(=O)(=O)c1ccc(C(=O)OCC(=O)N2CC3(C)CC2CC(C)(C)C3)cc1 (centres undefined) | -4 | · | · | 4
O=C1CCNc2ccc(-c3ccccc3)cc21 | 2 | 26 | 7 | 22
COc1ccc(-c2oc3ccccc3c2C#Cc2cncn2C)cc1 | 0 | · | · | 9
Cc1ccsc1C1Nc2ccc3ncccc3c2C2=C1C(=O)CC(C)(C)C2 (centres undefined) | 1 | 53* | 14 | 45
O=C(Nc1ccc2nc(-c3ccco3)c(-c3ccco3)nc2c1)N1CCCCCC1 | 45* | 94* | -10 | 47
N#C/C(=C\c1ccc(-c2ccc(C(=O)O)cc2)o1)c1nc2ccccc2[nH]1 | 7 | 65* | 11 | -9
Cc1sc2nc[nH]c(=S)c2c1-c1ccccc1 | 9 | 82* | -8 | 9
Cc1cc(C)n(CCCNC(=O)C(C)(C)Oc2ccc(Cl)cc2)n1 | -7 | · | · | 2
Cc1cc(-c2n[nH]c(=S)n2/N=C/C(Cl)=C/c2ccccc2)n[nH]1 | 21 | 51* | 13 | 14
COc1cc(/C=N/NC(=S)Nc2cccc(Cl)c2C)ccc1OCC(=O)N1CC(C)OC(C)C1 (centres undefined) | -13 | 54* | -24 | 9
SMILES | HKDC1 inhibitor | Diaphorase inh | G6PDH CS | PfGluPho inh
COc1ccc(C(=O)C(=NN)c2ccccc2)cc1 | · | · | · | 0
COc1ccc(-c2nc3ccccc3n2OCC(=O)O)cc1 | 13 | 3 | 4 | 21
O=C(N/N=C\c1ccccc1)c1sccc1-n1cccc1 | -3 | 4 | 10 | 45
O=C(O)c1c(NC(=O)c2cccc3ccccc23)sc2c1CCC2 | 11 | 8 | 7 | 10
O=C1c2cccc3c(Nc4ccccc4Cl)c([N+](=O)[O-])cc(c23)C(=O)N1CCO | 17 | 56* | 16 | 12
O=C(CSc1nnc2c(n1)[nH]c1ccccc12)NCc1ccccc1F | -2 | · | · | 8
CCOC(=O)c1sc2nc(C(C)C)c3c(c2c1N)CC(C)(C)OC3 | 0 | 55* | 5 | 6
Cc1ccc(-c2ccc(=O)n(CC(=O)NCCN3CCCCC3C)n2)cc1 (centres undefined) | -4 | 53* | 10 | -10
CCCOC(=O)N[C@@H]1C(=O)N2C(C(=O)OCCC)=C(C)CS[C@H]12 | 4 | · | · | 6
Cc1nnc(NC(=O)CC23CC4CC(CC(C4)C2)C3)s1 | -2 | · | · | -1
O=C1C=CC(=O)N1c1cccc(-c2ccccc2)c1 | 7 | · | · | 98*
CCN(CC)C(=O)CSc1nc2c(sc(=S)n2-c2ccccc2)c(=O)n1-c1ccccc1OC | 1 | · | · | 9
Cc1c2cc(O)c(=O)cc-2oc2cc(O)c(O)cc12 | 29 | 80* | 18 | 51
O=C(/C=C/c1ccc(Br)o1)OCc1nc2ccsc2c(=O)[nH]1 | 58* | · | · | 48
O=[N+]([O-])c1ccc(COc2cccc(CN3CCOCC3)c2)cc1 | 0 | · | · | 13
O=C1NC(NS(=O)(=O)c2ccccc2)(C(F)(F)F)C(=O)N1c1cccc(Cl)c1 (centres undefined) | -3 | · | · | -11
CC(C)c1ccc(S(=O)(=O)/N=C2/C=CC(=O)c3ccccc32)cc1 | · | 31 | 55* | ·
O=C(CSc1ccc(-c2ccccn2)nn1)c1ccc([N+](=O)[O-])cc1 | -7 | 11 | 14 | 5
COc1cccc(/C=N/NC(=O)c2c(-c3ccccc3)noc2C)c1OC | -3 | · | · | -1
CCn1ncc([C@@H]2C[C@H]3CN(Cc4cccc(Cl)c4)C(=O)[C@]34CCCN24)c1C | 6 | 5 | 14 | 3
O=C(Nc1sc2c(c1C(=O)O)CCC2)c1cccs1 | 8 | 26 | 0 | 38
O=C(COC(=O)CCc1ccccc1)NC12CC3CC(CC(C3)C1)C2 | -1 | 71* | 3 | 0
CC(C)N=c1scc(-c2cccs2)n1/N=C/c1ccc(O)c(O)c1O | 18 | 66* | -11 | 50
O=C(COc1cccc(F)c1)Nc1ccc2[nH]c(=O)[nH]c2c1 | 0 | 55* | 10 | 6
O=C(NC1=C(Nc2ccc(Cl)cc2)C(=O)c2ccccc2C1=O)c1ccccc1 | 5 | 33 | 43 | 45
SMILES | HKDC1 inhibitor | Diaphorase inh | G6PDH CS | PfGluPho inh
COc1ccc(N(C(=O)c2snc(C(N)=O)c2N)C(CC(C)C)C(=O)NCC2CCCO2)cc1 (centres undefined) | -2 | · | · | 6
CC(NS(=O)(=O)c1c(N)n(C)c(=O)n(C)c1=O)c1ccccc1 (centres undefined) | -7 | · | · | -5
C=CCN1CCc2nc(N)sc2CC1 | 3 | -8 | 10 | 50
O=C(O)c1nn(Cc2csc(-c3ccccc3)n2)c(=O)c2ccccc12 | -5 | · | · | 35
Cc1ccc(-n2c(O)c(C=Nc3ccccc3-c3n[nH]c(=S)[nH]c3=O)c3ccccc3c2=O)cc1C | 20 | 76* | 3 | -22
CCOCCN1CCN(C2c3ccccc3CSc3ccccc32)CC1 (centres undefined) | 0 | · | · | 4
O=C(/C(=N/N=C/c1ccc(O)c(O)c1O)c1ccccc1)c1ccccc1 | 16 | 62* | 20 | -7
O=C(CSc1n[nH]c(-c2ccccc2)n1)c1ccc(O)c(O)c1 | 1 | 71* | 12 | 30
Cc1sc(N2CCN(S(=O)(=O)c3ccc4c(c3)NC(=O)CO4)CC2)nc1-c1ccccc1 | -1 | · | · | 15
Cc1csc(SCC(=O)c2cc(C)n(Cc3cccs3)c2C)n1 | 8 | 13 | 1 | 0
CC(=O)c1c(NC(=O)c2ccccc2)[nH]c(-c2ccccc2)nc1=S | -9 | 67* | -2 | 1
O=C(CCc1nnc(CCCc2ccccc2)o1)NCC(F)(F)F | -9 | 50* | 10 | -3

High-throughput results: PubChem, Sanford-Burnham Center for Chemical Genomics
